Test results as given in the RNAGym collection of RNA variant scans (doi:10.1126/science.aae0568).
Variants at the floor of the assay were thinned out.

B1: tRNA (parent)
chain: GUUCCGUUGGCGUAAUGGUAACGCGUCUCCCUCCUAAGGAGAAGACUGCGGGUUCGAGUCCCGUACGGAACG

Variants of: B1
Assay: yeast fitness relative to wild type (ratio to wild type); higher = fitter; tRNA-Arg(CCU), competitive growth, 37 C, YPD
Outline: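 Amplicons of the tRNA-Arg(CCU) gene were sequenced, 100-nucleotide paired-end, from the start population and from each end population of a pooled yeast competition. The competition, in six parallel replicates, lasted 24 hours in YPD at 37°C. Fitness relative to wild type was calculated from changes in genotype frequencies. Genotypes had to have ≥ 100 starting reads, and estimates < 0.5 were set to 0.5.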

Variant	yeast fitness
C30A G51C	0.508
C30A G51A	0.774
C30A A69C	1.03
C30A A69G	0.915
C29U U35C G44C C49U A57U G63A	≤ 0.5
C29U G38C C46A	≤ 0.5
C30U A37C C49U C66U	≤ 0.5
C30A C66A	0.636
C29U C49A U64C	0.597
C30U C31A A40U G56A	≤ 0.5
C30G C33G C34U A42U C66U G67C	≤ 0.5
C30U A43U U64C	0.707
C29U G68A A69C	≤ 0.5
C30A A36C G38A	≤ 0.5
C30G C33G C60G A70C	≤ 0.5
C30A A43C	0.884
C30G C33G A69C	0.544
C30G C33U A45U	0.57
C30A U47C G67U	≤ 0.5
C29U C34G A43U C62U A65U A69C	≤ 0.5
C30A A37C G41A A43U G44C	≤ 0.5
C30G A36G A57U	≤ 0.5
C30G G38A	0.572
C30A U47C G58A A69U	0.563

Variant	yeast fitness
C30A C61A A65C	0.578
C30G G48A U53C A70U	≤ 0.5
C30G U64A A70C	≤ 0.5
C30U A42U A43C A70C	≤ 0.5
C29U G44C C60A	≤ 0.5
C29U C33G G52A G58C	0.596
C30U A57C G63C	≤ 0.5
C30G C49A U54G	≤ 0.5
C30A C62U G63A	≤ 0.5
C30A C46U G52A C55U	≤ 0.5
C30A A40U G58U	≤ 0.5
C29U G48C A65U	≤ 0.5
C30U C31G A36C	≤ 0.5
C30G G44A G63A	≤ 0.5
C29U C33U G39C A57U	≤ 0.5
C30G G56C C62U	≤ 0.5
C30A U53C	0.82
C29U G58C G68A	≤ 0.5
C30G C46G C60U A69G	≤ 0.5
C30A U35A C61G	≤ 0.5
C30A G56A C60G	≤ 0.5
C30G C33A C49A	0.618
C30A C34G G50A C62U C66A	≤ 0.5
C30G U35A A65C	≤ 0.5

Variant	yeast fitness
C30A G51C C55A C66U	≤ 0.5
C29U G67C	0.848
C29U G67A	0.771
C30G G41C A57U	≤ 0.5
C29U U35C	0.95
C30U A37U	0.65
C30G U59G C66A	≤ 0.5
C29U C46A	0.932
C29U C46U	0.929
C29U G51C G67A	≤ 0.5
C29U C62A C66U	≤ 0.5
C30G C33G C60G	≤ 0.5
C29U G41C	0.776
C30A G63C	0.774
C30A A40G U59G A70C	≤ 0.5
C29U C34U G48C G52A	≤ 0.5
C30A A43U C66U	0.75
C29U C66U	0.796
C29U C66A	0.591
C29U C62G G68A	≤ 0.5
C29U C33G	0.689
C30U A43C G67U	0.571
C30A A40C G56A	≤ 0.5
C29U G52C	0.579

Variant	yeast fitness
C30G U32A A40G C61G	≤ 0.5
C30A A65U A69C	0.692
C30A A57U	0.768
C30G C31A A36G G63C	≤ 0.5
C30A C31G G39C	0.535
C30A C61A A69C	0.609
C30A C55U C62G	0.508
C29U C55U	0.636
C30G G58A A69U	0.535
C30G C34G G39C A69C	≤ 0.5
C30A G41A U47C	0.559
C29U C33G G52A G58C A70G	≤ 0.5
C30G A57U C66U A70U	≤ 0.5
C30G C33U G58C U64A	0.56
C30A U32G G67A A69C	≤ 0.5
C29U C34U G41A G67A A70U	≤ 0.5
C30A C31U A45C	0.663
C30G A36U	0.538
C30G A36G	0.679
C30G A36C	0.561
C29U U47A A69U	0.679
C30G A45G G56A	0.526
C30U A43U G51C	≤ 0.5
C29U C55U A65G	≤ 0.5

Variant	yeast fitness
C30A G51C C62G	≤ 0.5
C29U U35C A42U C61U C66A	≤ 0.5
C29U U35A C61G	≤ 0.5
C29U G38C U64C	≤ 0.5
C29U C61U	0.706
C30A G48C	0.797
C30G C61U A69U	≤ 0.5
C30A A36G G67C	0.537
C29U C34G A65G	0.668
C30A C46G	0.991
C30G C46A C60A	≤ 0.5
C30U A36C A65C	0.615
C30G U32A A40U A42C A65C	≤ 0.5
C30U A45G A65G	0.538
C30G C33G C34U A42U A65C	≤ 0.5
C30G G58C	0.637
C30G A36G A57U A65U C66U	≤ 0.5
C29U G38C A43U C55U	0.516
C29U G41A A45C G67U	≤ 0.5
C30U A42C G48C A65C	≤ 0.5
C30A G56U	0.831
C30A G56A	1.04
C30A G56C	0.639
C30A A36C C46G	0.532

Variant	yeast fitness
C30G A40C U64A	0.565
C29U G38C	0.545
C29U G38A	0.733
C30A C62G A70U	0.547
C30A C31A C60U C62G	≤ 0.5
C29U C49U	0.836
C29U U35A G38C A45U U59C	≤ 0.5
C30A G63A U64C	0.893
C30U A42C G48C U64C	≤ 0.5
C30G G39C	0.579
C30G G68U	0.64
C30G G68C	0.691
C30G G68A	0.698
C30G U32A C66U	≤ 0.5
C30A G38A G52A C55A A65C	≤ 0.5
C30G G51C G56U	0.628
C30G A37U C61U	≤ 0.5
C30A A36U C60U A69C	0.6
C29U U47C	0.923
C29U U47A	0.795
C29U U32G A43U G44C C61U	0.509
C30U C31G	0.79
C30U C31A	0.754
C29U C33U U35C U54A	≤ 0.5

Variant	yeast fitness
C30A G50A A65C	0.628
C30U A40G C49U	0.632
C30U A45U	0.955
C30A G41C G51A	≤ 0.5
C30A A37C G38C	≤ 0.5
C30G U32G C46G C66U	≤ 0.5
C30U A42G A43U U54A	≤ 0.5
C30G C33A G50A G52A C60U C61G	≤ 0.5
C30G C49A U53C G63A C66G	≤ 0.5
C29U G38A G48C C62G	0.525
C30G C31U	0.678
C30G A45C C46U	0.612
C30U A57U	0.863
C30G U47C	0.701
C30U A45G G48C G58C U59A	0.548
C30A C62U G63A A69G	≤ 0.5
C30G C34U A36U A65U	0.612
C30G C31G G38C C46G C49U	0.532
C30G C61U G68A	0.541
C30G C31G U64C A65C	≤ 0.5
C29U C62U A70C	0.604
C29U G44C A57U	0.635
C30G C60U	0.552
